ChEMBL document CHEMBL4350999, “Enhanced tumor retention of NTSR1-targeted agents by employing a hydrophilic cysteine cathepsin inhibitor” (Eur J Med Chem, 2019)

Legend:
[1] = Drug uptake in large intestine of SCID mouse xenografted with human HT-29 cells at 0.37 MBq/mouse, iv measured at 72 hrs using 177Lu labelled compound by gamma counter analysis; type: ADME, organism-based; details: in vivo
Method in brief: (§1)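 Female SCID mice (5 weeks) bore s.c. flank xenografts of HT-29 cells (5 × 10^6 in Matrigel), used at about 80 mm3 (two weeks) and randomized. Each mouse received 10 μCi (0.37 MBq) of HPLC-purified 177Lu-conjugate via tail vein. Tissues were excised, weighed and gamma-counted, expressed as %ID/g; mean ± SD, n = 5.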

[2] = Drug uptake in SCID mouse xenografted with human HT-29 cells assessed as tumour retention level at 0.37 MBq/mouse, iv measured at 72 hrs using 177Lu labelled compound by gamma counter analysis; type: ADME, organism-based; details: in vivo
Method in brief: (§2)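 Female SCID mice bearing s.c. flank HT-29 xenografts (5 × 10^6 cells in Matrigel, ~80 mm3). Given 10 μCi (0.37 MBq) 177Lu conjugate i.v. by tail vein; groups sacrificed at 4, 24, 72 h. Tissues weighed and gamma-counted as %ID/g, excretion as %ID; n = 5, mean ± SD. Blocking arms: colchicine 1 mg/kg i.p. beforehand, or D-lysine 40 mg/kg co-injected.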

[3] = Drug uptake in membrane of human HT-29 cells measured after 240 mins using 177Lu labelled compound by gamma counter method relative to control; type: ADME, cell-based; details: ht-29, 4 h
Method in brief: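 HT-29 cells (~1 × 10^6 in 1 mL medium) were incubated with 177Lu-conjugate (100,000 cpm) at 37 °C and sampled at 15–240 min. After medium washes, surface-bound activity was stripped with pH 2.8 glycine-HCl/NaCl buffer, and the internalized fraction was taken from the 1% SDS lysate. Fractions were gamma-counted as % of total added activity; mean ± SD, n = 3.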

[4] = Drug uptake in large intestine of SCID mouse xenografted with human HT-29 cells at 0.37 MBq/mouse, iv measured at 4 hrs using 177Lu labelled compound by gamma counter analysis; type: ADME, organism-based; details: in vivo; method in brief: as §1
[5] = Drug uptake in kidney of SCID mouse xenografted with human HT-29 cells at 0.37 MBq/mouse, iv measured at 4 hrs using 177Lu labelled compound by gamma counter analysis; type: ADME, organism-based; details: in vivo; method in brief: as §1
[6] = Drug uptake in liver of SCID mouse xenografted with human HT-29 cells at 0.37 MBq/mouse, iv measured at 72 hrs using 177Lu labelled compound by gamma counter analysis; type: ADME, organism-based; details: in vivo; method in brief: as §1
[7] = Drug uptake in muscle of SCID mouse xenografted with human HT-29 cells at 0.37 MBq/mouse, iv measured at 4 hrs using 177Lu labelled compound by gamma counter analysis; type: ADME, organism-based, Muscle tissue; details: in vivo; method in brief: as §1
[8] = Drug uptake in SCID mouse xenografted with human HT-29 cells assessed as tumour retention level at 0.37 MBq/mouse, iv measured at 4 hrs using 177Lu labelled compound by gamma counter analysis; type: ADME, organism-based; details: in vivo; method in brief: as §2
[9] = Drug uptake in stomach of SCID mouse xenografted with human HT-29 cells at 0.37 MBq/mouse, iv measured at 72 hrs using 177Lu labelled compound by gamma counter analysis; type: ADME, organism-based; details: in vivo
Method in brief: (§3)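 Female SCID mice (5 weeks old) received s.c. flank HT-29 cells (5 × 10^6 in Matrigel). At ~80 mm3, two weeks later, mice were randomized and given 10 μCi (0.37 MBq) of purified 177Lu conjugate i.v. by tail vein. Mice were killed at 4, 24 or 72 h. Tissues were weighed and gamma counted as %ID/g, mean ± SD, n = 5. Tumor-to-tissue ratios were calculated.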

[10] = Drug uptake in large intestine of SCID mouse xenografted with human HT-29 cells at 0.37 MBq/mouse, iv measured at 24 hrs using 177Lu labelled compound by gamma counter analysis; type: ADME, organism-based; details: in vivo; method in brief: as §1
[11] = Drug uptake in muscle of SCID mouse xenografted with human HT-29 cells at 0.37 MBq/mouse, iv measured at 24 hrs using 177Lu labelled compound by gamma counter analysis; type: ADME, organism-based, Muscle tissue; details: in vivo; method in brief: as §1
[12] = Drug uptake in brain of SCID mouse xenografted with human HT-29 cells at 0.37 MBq/mouse, iv measured at 72 hrs using 177Lu labelled compound by gamma counter analysis; type: ADME, organism-based; details: in vivo; method in brief: as §1
[13] = Drug uptake in heart of SCID mouse xenografted with human HT-29 cells at 0.37 MBq/mouse, iv measured at 4 hrs using 177Lu labelled compound by gamma counter analysis; type: ADME, organism-based; details: in vivo; method in brief: as §1
[14] = Drug uptake in liver of SCID mouse xenografted with human HT-29 cells at 0.37 MBq/mouse, iv measured at 4 hrs using 177Lu labelled compound by gamma counter analysis; type: ADME, organism-based; details: in vivo; method in brief: as §1
[15] = Drug uptake in bone of SCID mouse xenografted with human HT-29 cells at 0.37 MBq/mouse, iv measured at 24 hrs using 177Lu labelled compound by gamma counter analysis; type: ADME, organism-based, Bone element; details: in vivo; method in brief: as §2
[16] = Drug uptake in small intestine of SCID mouse xenografted with human HT-29 cells at 0.37 MBq/mouse, iv measured at 24 hrs using 177Lu labelled compound by gamma counter analysis; type: ADME, organism-based; details: in vivo; method in brief: as §1
[17] = Drug uptake in pancreas of SCID mouse xenografted with human HT-29 cells at 0.37 MBq/mouse, iv measured at 72 hrs using 177Lu labelled compound by gamma counter analysis; type: ADME, organism-based; details: in vivo; method in brief: as §1
[18] = Drug excretion in SCID mouse xenografted with human HT-29 cells at 0.37 MBq/mouse, iv measured after 72 hrs using 177Lu labelled compound; type: ADME, organism-based; details: in vivo; method in brief: as §2
[19] = Drug uptake in small intestine of SCID mouse xenografted with human HT-29 cells at 0.37 MBq/mouse, iv measured at 72 hrs using 177Lu labelled compound by gamma counter analysis; type: ADME, organism-based; details: in vivo; method in brief: as §1
[20] = Octanol-PBS buffer distribution coefficient, log D of 177Lu labelled compound at pH 7.4 by radiometric analysis; type: physicochemical
Method in brief: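 177Lu conjugate partitioned between 1-octanol and PBS pH 7.4. 100 μL aliquots from each layer were gamma counted, and LogD7.4 was calculated from the counts.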

[21] = Drug uptake in spleen of SCID mouse xenografted with human HT-29 cells at 0.37 MBq/mouse, iv measured at 72 hrs using 177Lu labelled compound by gamma counter analysis; type: ADME, organism-based; details: in vivo; method in brief: as §3
[22] = Drug uptake in kidney of SCID mouse xenografted with human HT-29 cells at 0.37 MBq/mouse, iv measured at 72 hrs using 177Lu labelled compound by gamma counter analysis; type: ADME, organism-based; details: in vivo; method in brief: as §1
[23] = Drug uptake in lung of SCID mouse xenografted with human HT-29 cells at 0.37 MBq/mouse, iv measured at 4 hrs using 177Lu labelled compound by gamma counter analysis; type: ADME, organism-based; details: in vivo; method in brief: as §1
[24] = Drug uptake in spleen of SCID mouse xenografted with human HT-29 cells at 0.37 MBq/mouse, iv measured at 4 hrs using 177Lu labelled compound by gamma counter analysis; type: ADME, organism-based; details: in vivo; method in brief: as §3
[25] = Drug uptake in bone of SCID mouse xenografted with human HT-29 cells at 0.37 MBq/mouse, iv measured at 4 hrs using 177Lu labelled compound by gamma counter analysis; type: ADME, organism-based, Bone element; details: in vivo; method in brief: as §1
[26] = Drug uptake in blood of SCID mouse xenografted with human HT-29 cells at 0.37 MBq/mouse, iv measured at 24 hrs using 177Lu labelled compound by gamma counter analysis; type: ADME, organism-based; details: in vivo; method in brief: as §2
[27] = Drug uptake in heart of SCID mouse xenografted with human HT-29 cells at 0.37 MBq/mouse, iv measured at 72 hrs using 177Lu labelled compound by gamma counter analysis; type: ADME, organism-based; details: in vivo; method in brief: as §1

Compound | Drug uptake [1] [% ID/g] | Drug uptake [2] [% ID/g] | Drug uptake [4] [% ID/g] | Drug uptake [5] [% ID/g] | Drug uptake [6] [% ID/g] | Drug uptake [7] [% ID/g] | Drug uptake [8] [% ID/g] | Drug uptake [9] [% ID/g] | Drug uptake [10] [% ID/g] | Drug uptake [11] [% ID/g] | Drug uptake [12] [% ID/g] | Drug uptake [13] [% ID/g] | Drug uptake [14] [% ID/g] | Drug uptake [15] [% ID/g] | Drug uptake [16] [% ID/g] | Drug uptake [17] [% ID/g] | Drug excretion [18] [%ID] | Drug uptake [19] [% ID/g] | Drug uptake [21] [% ID/g] | Drug uptake [22] [% ID/g] | other results
Cc1cc(O)cc(C)c1C[C@H](NC(=O)[C@@H]1CCCN1C(=O)[C@H](CCCNC(=N)N)NC(=O)[C@H](CCCNC(=N)N)N(C)C(=O)[C@@H]1CCCN1C(=O)[C@H](CCCCN)NC(=O)[C@@H](CO)NC(=O)[C@@H](CO)NC(=O)[C@@H](CO)NC(=O)[C@H](Cc1cn(CCNC(=O)[C@H](CCCNC(=N)N)NC(=O)[C@H](CC(C)C)NC(=O)CCC(=O)O)nn1)NC(=O)CN1CCN(CC(=O)O)CCN(CC(=O)O)CCN(CC(=O)O)CC1)C(=O)N[C@H](C(=O)N[C@@H](CC(C)C)C(=O)O)C(C)(C)C | 0.36 | 2.6 | 1 | 57 | 0.26 | 0.04 | 5.6 | 0.08 | 0.73 | 0.05 | 0.01 | 0.13 | 0.42 | 0.15 | 1.9 | 0.08 | 91.6 | 1.07 | 0.8 | 15 | Drug uptake [3]: Not Active; logD [20]: -3.51; Drug uptake [23]: 0.37 % ID/g; Drug uptake [24]: 1 % ID/g; Drug uptake [25]: 0.18 % ID/g
Cc1cc(O)cc(C)c1C[C@H](NC(=O)[C@@H]1CCCN1C(=O)[C@H](CCCNC(=N)N)NC(=O)[C@H](CCCNC(=N)N)N(C)C(=O)[C@@H]1CCCN1C(=O)[C@H](CCCCN)NC(=O)[C@@H](CO)NC(=O)[C@@H](CO)NC(=O)[C@@H](CO)NC(=O)[C@H](Cc1cn(CC(=O)N[C@H](CO)C(=O)N[C@H](CO)C(=O)N[C@H](CO)C(=O)NCC(=O)NCCCC[C@H](NC(=O)[C@H](Cc2ccccc2)NC(=O)OCc2ccccc2)C(=O)NCCc2ccccc2)nn1)NC(=O)CN1CCN(CC(=O)O)CCN(CC(=O)O)CCN(CC(=O)O)CC1)C(=O)N[C@H](C(=O)N[C@@H](CC(C)C)C(=O)O)C(C)(C)C | 1.62 | 3.4 | 4 | 64 | 5.3 | 0.44 | 8.4 | 0.51 | 2.6 | 0.38 | 0.01 | 1.1 | 9.2 | 1.8 | 5.6 | 0.68 | 73 | 3.2 | 18 | 28 | Drug uptake [26]: 0.14 % ID/g; Drug uptake [27]: 0.27 % ID/g; Drug uptake [23]: 4.3 % ID/g; Drug uptake [24]: 19 % ID/g; Drug uptake [25]: 2.6 % ID/g
Cc1cc(C)c(C(=O)OCC(=O)[C@H](CCCCNC(=O)CNC(=O)[C@@H](CO)NC(=O)[C@@H](CO)NC(=O)[C@@H](CO)NC(=O)Cn2cc(C[C@H](NC(=O)CN3CCN(CC(=O)O)CCN(CC(=O)O)CCN(CC(=O)O)CC3)C(=O)N[C@H](CO)C(=O)N[C@H](CO)C(=O)N[C@H](CO)C(=O)N[C@@H](CCCCN)C(=O)N3CCC[C@H]3C(=O)N(C)[C@@H](CCCNC(=N)N)C(=O)N[C@@H](CCCNC(=N)N)C(=O)N3CCC[C@H]3C(=O)N[C@@H](Cc3c(C)cc(O)cc3C)C(=O)N[C@H](C(=O)N[C@@H](CC(C)C)C(=O)O)C(C)(C)C)nn2)NC(=O)[C@H](Cc2ccccc2)NC(=O)OCc2ccccc2)c(C)c1 | 1.6 | 6.3 | 2.9 | 58.2 | 11 | 0.53 | 7.8 | 0.8 | 2.1 | 0.35 | 0.02 | 1.4 | 38.6 | 1.5 | 5.5 | 0.6 | 57 | 4.3 | 17 | 45 | Drug uptake [3]: 2%; Drug uptake [26]: 0.17 % ID/g; Drug uptake [27]: 0.4 % ID/g; logD [20]: -1.95; Drug uptake [23]: 4.5 % ID/g; Drug uptake [24]: 16.1 % ID/g; Drug uptake [25]: 1.6 % ID/g
